Calls of active or inactive are those of the source. The rule behind the calls is not given here.
Key:
[1] = system: Raji; experiment: Growth inhibition of human Raji cells after 96 hrs by MTT assay; type: functional, cell-based
How it was run: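 Human Raji Burkitt lymphoma cells were seeded at 20000/well and cultured with compound or vehicle for 4 days (96 h) in 5% CO2. MTT reagent was added for 5 h, then 2-propanol/0.04 N HCl, and absorbance was read at 570 and 630 nm. EC50 came from curve fitting.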

[2] = system: MCF7; experiment: Growth inhibition of human MCF7 cells overexpressing MCT4 after 4 days by MTT assay; type: cell-based; conditions: MCF7, 96 h
How it was run: (§1)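 MCF7 cells engineered to overexpress mouse MCT1 or human MCT4 were seeded at 2000/well and compound was added the next day. Cells were cultured 4 days in 5% CO2, then given MTT reagent for 5 h and solubilized with 2-propanol/0.04 N HCl. Absorbance was read at 570 and 630 nm, in triplicate. The highest concentration tested on MCF7_MCT4 cells was 10 μM.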

[3] = system: MCF7; experiment: Growth inhibition of human MCF7 cells overexpressing MCT1 after 4 days by MTT assay; type: functional, cell-based; conditions: MCF7, 96 h; how it was run: as §1
[4] = target: T1, Monocarboxylate transporter 4 (Homo sapiens) (UniProt O15427); experiment: Inhibition of MCT4 (unknown origin) overexpressed in human MCF7 cells assessed as inhibition of transporter-mediated [14C]lactate transport after 10 mins by scintillation counting; type: cell-based
T1 sequence (whole entry): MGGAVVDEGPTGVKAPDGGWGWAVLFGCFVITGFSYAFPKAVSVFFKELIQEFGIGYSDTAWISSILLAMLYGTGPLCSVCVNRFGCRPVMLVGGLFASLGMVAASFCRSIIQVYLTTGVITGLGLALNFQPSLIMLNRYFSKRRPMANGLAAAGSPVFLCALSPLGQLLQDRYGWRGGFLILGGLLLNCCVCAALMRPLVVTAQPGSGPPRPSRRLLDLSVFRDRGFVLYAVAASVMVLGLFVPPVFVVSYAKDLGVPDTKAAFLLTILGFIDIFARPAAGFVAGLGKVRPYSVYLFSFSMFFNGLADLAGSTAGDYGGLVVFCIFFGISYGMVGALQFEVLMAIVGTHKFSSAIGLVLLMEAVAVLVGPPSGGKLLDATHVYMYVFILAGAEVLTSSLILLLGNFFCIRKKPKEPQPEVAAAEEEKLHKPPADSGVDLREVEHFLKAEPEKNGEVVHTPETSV

[5] = system: MCF7; experiment: Growth inhibition of human MCF7 cells overexpressing MCT4 up to 10 uM after 4 days by MTT assay; type: cell-based; conditions: mcf7, 96 h; how it was run: as §1
[6] = system: MCF7; experiment: Growth inhibition of human MCF7 cells overexpressing MCT4 at 10 uM after 4 days by MTT assay; type: cell-based; conditions: mcf7, 96 h; how it was run: as §1

EC50 [1]	SMILES	further results
> 10000 nM	CC(C)Cn1c(=O)n(C)c(=O)c2[nH]c(=O)c(Cc3cccc4ccccc34)nc21	–
2850 nM	CC(C)Cn1c(=O)n(C)c(=O)c2nc(SCCO)c(Cc3cccc4ccccc34)nc21	–
0.5 nM	CC(C)Cc1nn(C)c(=O)c2c(SCCCO)n(Cc3cccc4ccccc34)cc12	EC50 [2]: > 10000 nM; EC50 [3]: 21 nM; inhibition [4]: inactive
> 10000 nM	Cc1n[nH]c(C)c1Cc1nc2c(nc1CCCCCO)c(=O)n(C)c(=O)n2CC(C)C	–
151 nM	CC(C)Cn1c(=O)n(C)c(=O)c2nc(SCCCO)c(Cc3cccc4ccccc34)nc21	–
37 nM	CC(C)Cn1c(=O)n(C)c(=O)c2nc(SCCCCO)c(Cc3cccc4ccccc34)nc21	Activity [5]: Non-toxic
70 nM	CC(C)Cn1c(=O)n(C)c(=O)c2nc(/C=C\CCCO)c(Cc3cccc4ccccc34)nc21	Activity [6]: Toxic
6020 nM	CC(C)Cn1c(=O)n(C)c(=O)c2nc(-c3[nH]nnc3CCCO)c(Cc3cccc4ccccc34)nc21	–
3750 nM	CC(C)Cn1c(=O)n(C)c(=O)c2nc(S(=O)(=O)CCCO)c(Cc3cccc4ccccc34)nc21	–
285 nM	CC(C)Cn1c(=O)n(C)c(=O)c2nc(CCCCO)c(Cc3cccc4ccccc34)nc21	–
58 nM	CC(C)Cn1c(=O)n(C)c(=O)c2nc(CCCCCO)c(Cc3cccc4ccccc34)nc21	Activity [5]: Non-toxic
5780 nM	COCCCCCc1nc2c(=O)n(C)c(=O)n(CC(C)C)c2nc1Cc1cccc2ccccc12	–
18 nM	Cc1n[nH]c(C)c1Cc1sc2c(c1C(=O)N1C[C@H](O)CO1)c(=O)n(C)c(=O)n2CC(C)C	–
1990 nM	CC(C)Cn1c(=O)n(C)c(=O)c2nc([S+]([O-])CCCO)c(Cc3cccc4ccccc34)nc21 (stereo not drawn)	–
150 nM	CC(C)Cn1c(=O)n(C)c(=O)c2c1nc(Cc1cccc3ccccc13)c(=O)n2CCCCO	–
> 10000 nM	CC(C)Cn1c(=O)n(C)c(=O)c2nc(C(=O)NCCCO)c(Cc3cccc4ccccc34)nc21	–
> 10000 nM	CC(C)Cn1c(=O)n(C)c(=O)c2nc(-c3c(CCCO)nnn3C)c(Cc3cccc4ccccc34)nc21	–
1690 nM	CC(C)Cn1c(=O)n(C)c(=O)c2nc(CCCCCCO)c(Cc3cccc4ccccc34)nc21	–
> 10000 nM	CC(C)Cn1c(=O)n(C)c(=O)c2c1nc(Cc1cccc3ccccc13)c(=O)n2CCCCCCO	–
1420 nM	CC(C)Cn1c(=O)n(C)c(=O)c2c1nc(Cc1cccc3ccccc13)c(=O)n2CCCCCO	–
> 10000 nM	CC(C)Cn1c(=O)n(C)c(=O)c2nc(-c3nnn(C)c3CCCO)c(Cc3cccc4ccccc34)nc21	–
> 10000 nM	CC(C)Cn1c(=O)n(C)c(=O)c2nc(C(=O)N(C)CCCO)c(Cc3cccc4ccccc34)nc21	–

— ChEMBL document CHEMBL3352262, “Synthesis and structure-activity relationships of pteridine dione and trione monocarboxylate transporter 1 inhibitors” (J Med Chem, 2014)
